Assay [1] has as its target Mitogen-activated protein kinase kinase kinase 11 (Homo sapiens) (UniProt Q16584). Kind of assay: Competitive binding affinity to MLK3 (unknown origin) at 10 uM in presence of ATP relative to control.
Assay [2] deals with Fibroblast growth factor receptor 4 (Homo sapiens) (UniProt P22455). Nature of the assay: Competitive binding affinity to FGFR4 (unknown origin) at 10 uM in presence of ATP relative to control. In a few lines:
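In vitro ATP-site competition binding assay, part of profiling against a diverse panel of 128 kinases. Each compound was tested at a single concentration of 10 µM. Kinome selectivity was summarized as S15 selectivity scores.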

In assay [3] the target is Casein kinase I isoform delta (Homo sapiens) (UniProt P48730). Nature of the assay: Competitive binding affinity to CSNK1D (unknown origin) at 10 uM in presence of ATP relative to control.
The target of assay [4] is Tyrosine-protein kinase receptor UFO (Homo sapiens) (UniProt P30530). Nature of the assay: Competitive binding affinity to AXL (unknown origin) at 10 uM in presence of ATP relative to control.
Assay [5] addresses ALK tyrosine kinase receptor (Homo sapiens) (UniProt Q9UM73). Kind of assay: Competitive binding affinity to ALK (unknown origin) at 10 uM in presence of ATP relative to control.
Assay [6] has as its target Proto-oncogene tyrosine-protein kinase receptor Ret (Homo sapiens) (UniProt P07949). Kind of assay: Competitive binding affinity to RET (unknown origin) at 10 uM in presence of ATP relative to control.
Assay [7] concerns the target Serine/threonine-protein kinase 38-like (Homo sapiens) (UniProt Q9Y2H1). Nature of the assay: Competitive binding affinity to NDR2 (unknown origin) at 10 uM in presence of ATP relative to control. In a few lines: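 In vitro ATP-site competition binding assay across a diverse panel of 128 kinases, with compound tested at a single concentration. Kinase selectivity scores (S15) were calculated from the panel profiles.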

In assay [8] the target is Serine/threonine-protein kinase MRCK beta (Homo sapiens) (UniProt Q9Y5S2). Kind of assay: Competitive binding affinity to MRCKB (unknown origin) at 10 uM in presence of ATP relative to control.
The target of assay [9] is T1, MAP kinase-activated protein kinase 5 (Homo sapiens) (UniProt Q8IW41).
T1 sequence (whole entry): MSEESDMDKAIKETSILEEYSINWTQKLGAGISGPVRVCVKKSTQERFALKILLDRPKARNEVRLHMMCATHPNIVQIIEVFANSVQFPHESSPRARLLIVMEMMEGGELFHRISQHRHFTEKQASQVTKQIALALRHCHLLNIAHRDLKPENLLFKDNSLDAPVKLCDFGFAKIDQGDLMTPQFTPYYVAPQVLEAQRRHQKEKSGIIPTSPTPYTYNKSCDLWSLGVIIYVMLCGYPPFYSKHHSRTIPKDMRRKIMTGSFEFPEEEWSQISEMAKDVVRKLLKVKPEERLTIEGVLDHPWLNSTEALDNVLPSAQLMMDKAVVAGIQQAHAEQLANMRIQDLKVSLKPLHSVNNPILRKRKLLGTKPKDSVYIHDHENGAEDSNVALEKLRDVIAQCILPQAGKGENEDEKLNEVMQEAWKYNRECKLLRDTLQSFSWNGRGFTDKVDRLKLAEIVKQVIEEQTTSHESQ
Kind of assay: Competitive binding affinity to MAPKAPK5 (unknown origin) at 10 uM in presence of ATP relative to control.

For assay [10], the target named is T2, Serine/threonine-protein kinase DCLK3 (Homo sapiens) (UniProt Q9C098).
T2 sequence (whole entry): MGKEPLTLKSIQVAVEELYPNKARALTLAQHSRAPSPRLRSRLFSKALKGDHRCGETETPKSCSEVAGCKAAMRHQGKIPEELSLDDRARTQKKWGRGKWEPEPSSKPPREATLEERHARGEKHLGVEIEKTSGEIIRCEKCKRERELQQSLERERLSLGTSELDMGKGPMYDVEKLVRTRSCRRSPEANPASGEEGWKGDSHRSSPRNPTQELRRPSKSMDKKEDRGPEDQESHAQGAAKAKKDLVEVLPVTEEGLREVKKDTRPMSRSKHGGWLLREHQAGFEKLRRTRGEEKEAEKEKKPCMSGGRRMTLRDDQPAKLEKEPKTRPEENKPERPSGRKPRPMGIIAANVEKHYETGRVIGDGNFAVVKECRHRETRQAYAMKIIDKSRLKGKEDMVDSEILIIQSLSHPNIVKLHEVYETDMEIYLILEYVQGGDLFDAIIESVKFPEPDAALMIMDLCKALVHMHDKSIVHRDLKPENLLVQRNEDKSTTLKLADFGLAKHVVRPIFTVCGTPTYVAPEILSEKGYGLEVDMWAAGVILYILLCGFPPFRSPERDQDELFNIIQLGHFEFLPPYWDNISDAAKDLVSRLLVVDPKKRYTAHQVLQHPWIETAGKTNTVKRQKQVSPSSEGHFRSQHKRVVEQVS
Nature of the assay: Competitive binding affinity to DCAMKL3 (unknown origin) at 10 uM in presence of ATP relative to control.

The target in assay [11] is T3, Ankyrin repeat and protein kinase domain-containing protein 1 (Homo sapiens) (UniProt Q8NFD2).
T3 sequence (whole entry): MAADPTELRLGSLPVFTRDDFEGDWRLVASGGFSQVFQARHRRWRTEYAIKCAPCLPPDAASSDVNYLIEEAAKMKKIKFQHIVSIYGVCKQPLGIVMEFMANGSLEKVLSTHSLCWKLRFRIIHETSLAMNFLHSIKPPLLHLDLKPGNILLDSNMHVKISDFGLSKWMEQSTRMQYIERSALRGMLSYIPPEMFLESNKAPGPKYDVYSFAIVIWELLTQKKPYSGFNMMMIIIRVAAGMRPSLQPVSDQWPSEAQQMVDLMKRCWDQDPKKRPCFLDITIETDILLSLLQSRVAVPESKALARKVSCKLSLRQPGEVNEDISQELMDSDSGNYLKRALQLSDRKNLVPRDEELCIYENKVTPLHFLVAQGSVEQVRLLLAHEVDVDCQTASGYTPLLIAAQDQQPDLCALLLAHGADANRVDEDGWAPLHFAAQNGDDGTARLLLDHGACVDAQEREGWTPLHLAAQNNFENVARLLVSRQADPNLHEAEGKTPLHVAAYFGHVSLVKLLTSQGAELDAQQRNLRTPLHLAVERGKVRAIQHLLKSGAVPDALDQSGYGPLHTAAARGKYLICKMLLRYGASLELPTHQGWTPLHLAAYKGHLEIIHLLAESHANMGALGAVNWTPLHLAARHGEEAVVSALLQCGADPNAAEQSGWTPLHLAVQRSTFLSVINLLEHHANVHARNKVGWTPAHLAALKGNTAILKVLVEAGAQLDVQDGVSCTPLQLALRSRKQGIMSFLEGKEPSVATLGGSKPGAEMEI
Kind of assay: Competitive binding affinity to ANKK1 (unknown origin) at 10 uM in presence of ATP relative to control.

Assay [12] has as its target Mitogen-activated protein kinase kinase kinase 12 (DLK) (Homo sapiens) (UniProt Q12852). Kind of assay: Competitive binding affinity to DLK (unknown origin) at 10 uM in presence of ATP relative to control.

Each structure is given as a SMILES string.

ALK tyrosine kinase receptor (Homo sapiens), sequence (Q9UM73 19-1620 limits assumed): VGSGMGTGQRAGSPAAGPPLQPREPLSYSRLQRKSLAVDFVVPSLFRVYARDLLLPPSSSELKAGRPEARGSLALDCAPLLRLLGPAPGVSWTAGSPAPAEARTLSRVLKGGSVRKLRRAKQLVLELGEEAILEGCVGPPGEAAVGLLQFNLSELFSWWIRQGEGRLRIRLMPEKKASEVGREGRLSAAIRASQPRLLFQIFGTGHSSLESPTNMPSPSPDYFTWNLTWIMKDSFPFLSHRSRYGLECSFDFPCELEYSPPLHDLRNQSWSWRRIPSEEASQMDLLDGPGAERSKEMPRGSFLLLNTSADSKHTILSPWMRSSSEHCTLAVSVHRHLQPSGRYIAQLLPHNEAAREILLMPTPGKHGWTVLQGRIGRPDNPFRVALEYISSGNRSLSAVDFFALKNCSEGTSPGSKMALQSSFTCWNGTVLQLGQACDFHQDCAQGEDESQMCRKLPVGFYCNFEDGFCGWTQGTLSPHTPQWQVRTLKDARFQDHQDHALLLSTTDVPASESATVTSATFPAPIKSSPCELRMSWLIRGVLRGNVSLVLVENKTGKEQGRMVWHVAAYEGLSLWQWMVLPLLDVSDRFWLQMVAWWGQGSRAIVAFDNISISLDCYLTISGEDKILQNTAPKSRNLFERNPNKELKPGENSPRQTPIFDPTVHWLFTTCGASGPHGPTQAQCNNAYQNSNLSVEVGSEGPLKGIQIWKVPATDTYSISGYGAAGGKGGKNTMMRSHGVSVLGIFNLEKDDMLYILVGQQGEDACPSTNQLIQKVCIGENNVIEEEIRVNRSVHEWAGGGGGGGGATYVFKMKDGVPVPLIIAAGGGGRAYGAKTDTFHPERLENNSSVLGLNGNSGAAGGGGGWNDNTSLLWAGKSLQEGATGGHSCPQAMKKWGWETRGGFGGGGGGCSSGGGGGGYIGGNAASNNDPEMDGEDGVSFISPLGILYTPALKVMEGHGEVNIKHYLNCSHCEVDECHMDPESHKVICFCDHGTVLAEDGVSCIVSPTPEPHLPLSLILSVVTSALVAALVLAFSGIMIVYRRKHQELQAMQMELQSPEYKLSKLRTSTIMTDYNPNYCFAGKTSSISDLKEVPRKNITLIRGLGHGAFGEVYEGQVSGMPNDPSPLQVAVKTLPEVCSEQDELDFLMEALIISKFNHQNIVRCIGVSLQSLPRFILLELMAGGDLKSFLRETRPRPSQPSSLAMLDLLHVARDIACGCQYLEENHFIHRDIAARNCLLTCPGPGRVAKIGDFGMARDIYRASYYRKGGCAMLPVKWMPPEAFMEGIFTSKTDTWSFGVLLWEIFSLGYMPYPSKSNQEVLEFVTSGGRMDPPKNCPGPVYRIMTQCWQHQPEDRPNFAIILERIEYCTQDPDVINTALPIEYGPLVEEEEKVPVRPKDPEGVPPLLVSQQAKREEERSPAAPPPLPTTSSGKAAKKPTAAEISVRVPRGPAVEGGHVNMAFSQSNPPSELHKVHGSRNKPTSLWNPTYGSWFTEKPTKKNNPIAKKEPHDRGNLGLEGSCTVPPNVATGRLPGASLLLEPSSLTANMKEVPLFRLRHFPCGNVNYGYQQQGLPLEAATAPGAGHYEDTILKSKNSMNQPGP
Proto-oncogene tyrosine-protein kinase receptor Ret (Homo sapiens), sequence (P07949 whole entry): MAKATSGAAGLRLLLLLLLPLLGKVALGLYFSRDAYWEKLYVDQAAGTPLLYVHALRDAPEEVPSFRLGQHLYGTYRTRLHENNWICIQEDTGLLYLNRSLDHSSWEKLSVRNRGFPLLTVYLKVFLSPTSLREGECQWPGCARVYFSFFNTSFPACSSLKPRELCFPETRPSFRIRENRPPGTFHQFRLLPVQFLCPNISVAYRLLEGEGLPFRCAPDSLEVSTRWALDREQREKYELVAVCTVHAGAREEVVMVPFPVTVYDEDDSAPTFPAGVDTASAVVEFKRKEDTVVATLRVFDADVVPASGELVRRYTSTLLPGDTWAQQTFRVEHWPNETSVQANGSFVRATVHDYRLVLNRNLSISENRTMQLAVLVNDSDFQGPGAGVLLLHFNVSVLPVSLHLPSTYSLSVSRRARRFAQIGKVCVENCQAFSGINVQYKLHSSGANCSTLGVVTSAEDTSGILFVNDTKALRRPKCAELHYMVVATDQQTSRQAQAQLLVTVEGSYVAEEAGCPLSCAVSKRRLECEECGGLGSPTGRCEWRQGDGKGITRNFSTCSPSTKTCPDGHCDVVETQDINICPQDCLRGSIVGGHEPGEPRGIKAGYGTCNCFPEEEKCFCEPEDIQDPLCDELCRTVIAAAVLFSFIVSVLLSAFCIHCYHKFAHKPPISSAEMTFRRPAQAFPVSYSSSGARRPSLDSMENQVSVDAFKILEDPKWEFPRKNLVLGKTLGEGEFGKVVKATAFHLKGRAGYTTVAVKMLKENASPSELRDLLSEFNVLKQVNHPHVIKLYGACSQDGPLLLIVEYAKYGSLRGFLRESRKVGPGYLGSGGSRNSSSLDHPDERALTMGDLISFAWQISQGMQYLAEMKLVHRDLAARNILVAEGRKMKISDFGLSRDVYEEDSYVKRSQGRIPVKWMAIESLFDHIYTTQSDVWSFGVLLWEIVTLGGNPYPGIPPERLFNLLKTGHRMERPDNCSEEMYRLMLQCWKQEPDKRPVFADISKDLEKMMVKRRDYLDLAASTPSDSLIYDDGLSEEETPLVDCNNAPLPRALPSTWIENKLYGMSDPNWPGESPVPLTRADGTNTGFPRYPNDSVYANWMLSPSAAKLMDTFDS
Serine/threonine-protein kinase 38-like (Homo sapiens), sequence (Q9Y2H1 2-464 limits assumed): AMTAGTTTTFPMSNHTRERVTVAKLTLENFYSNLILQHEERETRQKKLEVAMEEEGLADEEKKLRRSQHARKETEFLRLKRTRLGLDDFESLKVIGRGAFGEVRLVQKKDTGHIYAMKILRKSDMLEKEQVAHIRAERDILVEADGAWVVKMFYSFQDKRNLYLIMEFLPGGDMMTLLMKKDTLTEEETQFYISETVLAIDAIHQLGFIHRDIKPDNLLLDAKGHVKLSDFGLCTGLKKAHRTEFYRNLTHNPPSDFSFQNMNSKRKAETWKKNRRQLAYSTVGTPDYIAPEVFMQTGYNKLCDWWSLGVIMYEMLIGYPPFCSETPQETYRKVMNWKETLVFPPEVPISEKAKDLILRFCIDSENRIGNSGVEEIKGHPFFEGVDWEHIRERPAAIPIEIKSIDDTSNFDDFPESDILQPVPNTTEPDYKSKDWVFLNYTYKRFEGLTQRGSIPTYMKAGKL
Fibroblast growth factor receptor 4 (Homo sapiens), sequence (P22455 22-802 limits assumed): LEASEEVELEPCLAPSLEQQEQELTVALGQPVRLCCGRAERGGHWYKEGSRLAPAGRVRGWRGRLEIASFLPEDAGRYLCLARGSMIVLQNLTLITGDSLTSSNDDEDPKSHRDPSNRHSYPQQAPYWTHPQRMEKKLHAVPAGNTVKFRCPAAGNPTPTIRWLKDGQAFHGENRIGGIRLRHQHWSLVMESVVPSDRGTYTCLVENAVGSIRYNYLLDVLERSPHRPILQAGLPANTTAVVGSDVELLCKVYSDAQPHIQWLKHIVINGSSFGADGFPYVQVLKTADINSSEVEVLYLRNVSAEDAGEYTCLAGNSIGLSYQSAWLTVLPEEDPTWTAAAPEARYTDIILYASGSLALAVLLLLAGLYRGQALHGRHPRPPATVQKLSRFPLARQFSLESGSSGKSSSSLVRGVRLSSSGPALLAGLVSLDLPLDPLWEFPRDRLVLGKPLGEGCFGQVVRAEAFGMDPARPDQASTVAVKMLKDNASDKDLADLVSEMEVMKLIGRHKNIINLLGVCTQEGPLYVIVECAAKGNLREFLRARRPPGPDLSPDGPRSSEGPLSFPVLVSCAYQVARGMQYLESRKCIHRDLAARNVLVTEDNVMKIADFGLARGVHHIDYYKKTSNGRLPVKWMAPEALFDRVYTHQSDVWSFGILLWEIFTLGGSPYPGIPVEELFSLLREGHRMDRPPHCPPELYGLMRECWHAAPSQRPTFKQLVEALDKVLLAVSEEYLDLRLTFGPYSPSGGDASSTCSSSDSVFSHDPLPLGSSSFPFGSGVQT
Mitogen-activated protein kinase kinase kinase 11 (Homo sapiens), sequence (Q16584 whole entry, looked up): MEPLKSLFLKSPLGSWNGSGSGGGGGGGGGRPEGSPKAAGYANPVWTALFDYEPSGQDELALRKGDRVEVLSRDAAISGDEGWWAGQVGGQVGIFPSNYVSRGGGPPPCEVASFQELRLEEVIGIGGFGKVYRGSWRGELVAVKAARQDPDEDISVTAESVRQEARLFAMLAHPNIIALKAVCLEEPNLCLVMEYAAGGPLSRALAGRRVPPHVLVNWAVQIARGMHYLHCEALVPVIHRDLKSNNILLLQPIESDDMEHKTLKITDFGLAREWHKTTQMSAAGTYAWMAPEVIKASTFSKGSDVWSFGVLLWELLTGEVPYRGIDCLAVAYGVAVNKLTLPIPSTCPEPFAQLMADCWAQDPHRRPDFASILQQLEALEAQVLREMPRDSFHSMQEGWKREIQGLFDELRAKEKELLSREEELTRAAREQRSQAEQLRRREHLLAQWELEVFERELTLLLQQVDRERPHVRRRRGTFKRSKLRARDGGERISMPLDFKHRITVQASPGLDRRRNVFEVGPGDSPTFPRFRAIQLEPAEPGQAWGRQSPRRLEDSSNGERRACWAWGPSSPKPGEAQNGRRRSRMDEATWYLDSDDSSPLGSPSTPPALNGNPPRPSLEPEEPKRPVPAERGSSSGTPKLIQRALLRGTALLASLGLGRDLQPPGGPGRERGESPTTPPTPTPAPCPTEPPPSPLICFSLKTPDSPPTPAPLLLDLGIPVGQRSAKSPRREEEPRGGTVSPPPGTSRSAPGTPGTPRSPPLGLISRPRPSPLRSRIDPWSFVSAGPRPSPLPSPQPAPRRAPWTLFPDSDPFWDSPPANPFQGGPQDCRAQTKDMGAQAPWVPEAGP

Regarding `O[C@H]1CC[C@H](Nc2nccc(-c3n[nH]c4ccccc34)n2)CC1`, the inhibition (as a rule, how much of the control response was suppressed) in assay [1] is 88%; in assay [2], less than 50%; in assay [3] it was 100%; in assay [4], 100%; in assay [5], 100%; in assay [6], 94%. The inhibition in [7] is 72%.
As to `O[C@H]1CC[C@H](Nc2nccc(-n3ccc4ccccc43)n2)CC1`, the inhibition in [8] was less than 50%; in assay [1] it was less than 50%; in assay [9], less than 50%; in assay [2], less than 50%; in assay [10] it was 84%; in assay [3], 91%. Also, the inhibition in assay [4], in assay [11], in assay [5], in assay [6], in assay [7] and in assay [12] was less than 50% throughout.
For `O[C@H]1CC[C@H](Nc2nccc(-n3ncc4ccccc43)n2)CC1`, the inhibition is less than 50% in assay [8]; less than 50% in [1]; less than 50% in assay [9]; less than 50% in assay [2]; 73% in assay [10]; 96% in assay [3]. For the same compound, the inhibition is 93% in [4]; less than 50% in [11]; 78% in assay [5]; less than 50% in assay [6]; less than 50% in assay [7]; less than 50% in assay [12].
On to `O[C@H]1CC[C@H](Nc2nccc(-n3nnc4ccccc43)n2)CC1`, for which the inhibition in [8] is less than 50%; in [1], less than 50%; in assay [9], less than 50%; in assay [2], less than 50%; in assay [10] it was 92%; in assay [3] it was 100%. Also, the inhibition in assay [4] was less than 50%; in assay [11], 69%; in assay [5], 66%; in [6], less than 50%; in [7] it was less than 50%; in assay [12], less than 50%.
On to `CS(=O)(=O)CCCOc1cccc2c1ccn2-c1ccnc(N[C@H]2CC[C@H](C(=O)N3CCC(O)CC3)CC2)n1`, for which the inhibition in assay [10] was greater than 85%.

For the origin of these results see ChEMBL document CHEMBL2424622, “Development of amino-pyrimidine inhibitors of c-Jun N-terminal kinase (JNK): kinase profiling guided optimization of a 1,2,3-benzotriazole lead” (Bioorg Med Chem Lett, 2013).
